Reference: ChEMBL document CHEMBL1145350, “Solid-phase synthesis of quinol fatty alcohols, design of N/O-substituted quinol fatty alcohols and comparative activities on axonal growth” (Bioorg Med Chem Lett, 2006)
pIC50: −log10 of the molar value.

Tested on: Radical scavenging activity
Test: Antioxidant activity assessed as ability to scavenge hydroxyl radicals by ABTS competition assay
Format: functional
Procedure, shortened: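 Hydroxyl radical scavenging in ethanolic medium by ABTS competition. Hydroxyl radicals oxidize ABTS to the stable ABTS•+ cation radical, read by absorbance at 405 nm. IC50 is the compound concentration giving a 50% reduction in ABTS•+.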

Structure (SMILES)	pIC50
COc1ccc(OC)c(CCCCCCCCCCCCCCCO)c1	< 2.00
Cc1c(C)c2c(c(C)c1O)CCC(C)(C(=O)O)O2 (configuration not stated) [TROLOX]	3.22
